# Reference: paper PMC11634041 (Nature, 2024)
# T1: human HCN1 (full length) (Homo sapiens, UniProt O60741)
# T1 sequence (O60741 1-890): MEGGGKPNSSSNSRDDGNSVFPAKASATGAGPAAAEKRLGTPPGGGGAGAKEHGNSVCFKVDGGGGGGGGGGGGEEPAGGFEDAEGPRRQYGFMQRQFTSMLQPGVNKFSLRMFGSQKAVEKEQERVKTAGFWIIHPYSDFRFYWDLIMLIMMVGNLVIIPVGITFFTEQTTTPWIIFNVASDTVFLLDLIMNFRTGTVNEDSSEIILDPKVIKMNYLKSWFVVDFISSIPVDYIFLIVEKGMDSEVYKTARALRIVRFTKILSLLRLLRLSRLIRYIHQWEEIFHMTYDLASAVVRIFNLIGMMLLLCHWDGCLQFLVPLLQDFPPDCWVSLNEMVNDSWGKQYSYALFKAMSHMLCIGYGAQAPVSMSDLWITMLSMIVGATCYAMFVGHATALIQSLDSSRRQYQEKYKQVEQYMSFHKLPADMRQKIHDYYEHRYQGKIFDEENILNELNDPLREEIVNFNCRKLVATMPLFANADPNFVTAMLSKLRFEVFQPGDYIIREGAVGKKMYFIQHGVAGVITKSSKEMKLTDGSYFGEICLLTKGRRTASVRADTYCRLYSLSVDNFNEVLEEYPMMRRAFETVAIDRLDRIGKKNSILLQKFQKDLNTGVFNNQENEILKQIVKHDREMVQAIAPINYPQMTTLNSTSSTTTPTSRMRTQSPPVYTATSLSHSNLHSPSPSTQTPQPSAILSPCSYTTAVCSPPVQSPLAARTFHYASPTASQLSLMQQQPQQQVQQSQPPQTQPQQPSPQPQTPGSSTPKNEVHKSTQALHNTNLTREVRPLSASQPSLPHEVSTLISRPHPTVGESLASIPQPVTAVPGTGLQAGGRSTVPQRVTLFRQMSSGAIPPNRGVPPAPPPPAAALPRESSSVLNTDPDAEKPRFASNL
# B1: human HCN1EM M305L in lipid nanodiscs (natural protein, UniProt O60741 1-890, looked up)
# chain: MEGGGKPNSSSNSRDDGNSVFPAKASATGAGPAAAEKRLGTPPGGGGAGAKEHGNSVCFKVDGGGGGGGGGGGGEEPAGGFEDAEGPRRQYGFMQRQFTSMLQPGVNKFSLRMFGSQKAVEKEQERVKTAGFWIIHPYSDFRFYWDLIMLIMMVGNLVIIPVGITFFTEQTTTPWIIFNVASDTVFLLDLIMNFRTGTVNEDSSEIILDPKVIKMNYLKSWFVVDFISSIPVDYIFLIVEKGMDSEVYKTARALRIVRFTKILSLLRLLRLSRLIRYIHQWEEIFHMTYDLASAVVRIFNLIGMLLLLCHWDGCLQFLVPLLQDFPPDCWVSLNEMVNDSWGKQYSYALFKAMSHMLCIGYGAQAPVSMSDLWITMLSMIVGATCYAMFVGHATALIQSLDSSRRQYQEKYKQVEQYMSFHKLPADMRQKIHDYYEHRYQGKIFDEENILNELNDPLREEIVNFNCRKLVATMPLFANADPNFVTAMLSKLRFEVFQPGDYIIREGAVGKKMYFIQHGVAGVITKSSKEMKLTDGSYFGEICLLTKGRRTASVRADTYCRLYSLSVDNFNEVLEEYPMMRRAFETVAIDRLDRIGKKNSILLQKFQKDLNTGVFNNQENEILKQIVKHDREMVQAALPRESSSVLNTDPDAEKPRFASNL
# Experiments:
# [1] = biological target: spHCN (R332C background, Alexa-488 labelled, called WT) (Strongylocentrotus purpuratus, UniProt O76977, R332C/M375L); experiment: two-electrode voltage clamp, oocytes; type: cell-based; conditions: 100 μM ZD7288; pore blocker control; Alexa-488-labelled channel
# [2] = biological target: T1, human HCN1 (full length); experiment: two-electrode voltage clamp, oocytes; type: cell-based; conditions: 30 μM propofol, 20 min incubation; pH 7.4; allosteric inhibitor
# In short: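 Full-length human HCN1 RNA (wild type or mutant), made by in vitro transcription, injected into defolliculated Xenopus laevis oocytes. Oocytes stored at 16°C in 1:2 diluted L-15 medium with 2.5% penicillin-streptomycin and 5 mM HEPES pH 7.5. Two-electrode clamp used 3 M KCl-filled electrodes (0.1–0.5 MΩ current, 1–5 MΩ voltage).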
# [3] = biological target: the molecule itself; experiment: cryo-EM structure
molecule,measurement,setting,value
CCN(c1ccccc1)c1cc(NC)[n+](C)c(C)n1 [ZD7288],"two-electrode voltage clamp, oocytes",[1],currents from spHCN M375L channels are blocked by the HCN-channel blocker ZD7288
"CC(C)c1cccc(C(C)C)c1O [propofol, 2,6-di-iso-propylphenol]",ΔV1/2 (mV) / I / Iapo (%),[2],−30.9 ± 6.4 mV
B1,binding result,[3],binds
